The text below walks through data of ChEMBL document CHEMBL4513216, “Probing the Open Global Health Chemical Diversity Library for Multistage-Active Starting Points for Next-Generation Antimalarials” (ACS Infect Dis, 2020).

The series in a line: Toxicity liver stage against HepG2, at 10uM. It is filed as cell-based. Also noted: test concentration 10 uM, cell line HepG2-A16-CD81EGFP. To be noted: human, HepG2-A16-CD81EGFP cells; read-out: INHIBITION
In a few lines:
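Uninfected HepG2-A16-CD81EGFP cells, 3 × 10^3 per well, 1536-well, plated on prespotted compound at 10 μM final, parasite-free screening media added to match infected plates; puromycin 10 μM positive, DMSO 0.5% negative; run in parallel with 48 h PbLuc assay at 37 °C, 5% CO2; viability by CellTiter-Glo luminescence, normalized to controls.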
As for `CC(C)OCCC(=O)NCC(O)c1c(F)cccc1F` (stereo not given), the cytotoxicity at 10 µM was -6.51%. For the compound `CC(=O)c1c(C)nn(S(=O)(=O)c2ccc(C)cc2)c1C`, the cytotoxicity at 10 µM is -1.61%.

For the compound `O=C(Cc1ccco1)N1C[C@H]2CCC[C@@]2(COc2cccnc2)C1`, the cytotoxicity at 10 µM was -109%.

Take `COc1ccc2c(C)c(C(=O)NC3CCN(S(C)(=O)=O)CC3)oc2c1`: the cytotoxicity at 10 µM amounted to 8.55%. Under `N[C@H]1CCCN(S(=O)(=O)c2ccc(C(=O)NCC(F)F)cc2)C1` stands -0.566%; under `Cc1cc(C)cc(CN2CCCC2c2noc(C)n2)c1` (stereo not given), 9.86%. Under `CCc1noc(CN2C[C@@H]3CC[C@H]2CN(C2Cc4ccccc4C2)C3)n1` stands -0.268%; under `COCCc1noc(CN2CCCCC2Cn2cccn2)n1` (stereo not given), -1.3%; under `O=c1ccc2c(n1CC1CC1)CCC(NS(=O)(=O)C1CC1)C2` (stereo not given), -63.9%. For the compound `Cc1cc(CN2CCN(C(=O)C3(C#N)CCCCC3)CC2)on1`, the cytotoxicity at 10 µM was found to be 4.81%.

As to `CN1CC2(CCN(C(=O)c3cn4cccnc4n3)CC2)CC1=O`, the cytotoxicity at 10 µM is -7.72%. In the case of `CC(C)(C)c1nc(CN2CCC(c3nc4cc(Cl)ccc4o3)CC2)no1`, the cytotoxicity at 10 µM is 3.9%. Under `O=C(NCc1cc[nH]n1)N1CCC(Oc2ccccc2Cl)CC1` stands 8.16%; under `O=C(CCCn1ccnc1)N[C@H]1CN(C2CCCC2)C[C@@H]1C1CC1`, 7.69%; under `COc1ccccc1C1CCN(C(=O)c2ncccc2OC(C)C)C1` (stereo not given), -0.67%.

`CC(=O)N1CCc2[nH]nc(C(=O)N3CCOCC3)c2C1`: the cytotoxicity at 10 µM is -7.37%.

Take `COc1ccccc1NC(=O)N1CCCC1c1ccco1` (stereo not given): the cytotoxicity at 10 µM was -4.78%. Take `Cc1nnc(N2C[C@@H]3CCCO[C@@H]3[C@H](N(C)C)C2)s1`: the cytotoxicity at 10 µM is 17.5%. In the case of `Cc1noc([C@@H]2C[C@H]3OCC[C@H]3N(C(C)C)C2)n1`, the cytotoxicity at 10 µM was -125%.

Turning to `COCCCN1CC2(CCCN(c3ncc4nc[nH]c4n3)C2)CCC1=O` (stereo not given), the cytotoxicity at 10 µM was -5.64%. Under `N#Cc1ccccc1Cn1cncn1` stands 13.1%; under `OC1(CN2CCCC2)COCCN(c2cc(C(F)(F)F)ccn2)C1` (stereo not given), -5.34%; under `CCN(CC)C(=O)Cn1cc(-c2nc(-c3ccccc3C)no2)nn1`, -2.46%.

For the compound `Cc1ccc(CN2CCN(CC(=O)N(C)C)[C@@H]3CS(=O)(=O)C[C@@H]32)cc1C`, the cytotoxicity at 10 µM turned out to be 1.18%.

In the case of `COc1ccc(-c2nc(CN3CCN(CCO)CC3)co2)cc1`, the cytotoxicity at 10 µM is -0.0868%. Consider `CCS(=O)(=O)N1CC[C@H](OC)[C@@H]1Cc1ccncc1`, for which the cytotoxicity at 10 µM was 5.43%. As for `Cc1ccc(NC2CCN(C(=O)c3ccnc(N(C)C)c3)CC2)nn1`, the cytotoxicity at 10 µM was found to be 3.97%. The result for `CN(Cc1ncnn1C)c1ccnc(Cc2ccccc2)n1` reads -1.92%; that for `CN1[C@@H]2CC[C@H]1CN(C(=O)c1ccc(-c3ccccc3)[nH]1)CC2`, -0.372%.

Take `c1csc(CN2CCCn3nnc(COCC4CC4)c3C2)n1`: the cytotoxicity at 10 µM was -101%. The result for `Cc1cnn(CCC(=O)N2CCN(c3nccs3)CC2)c1` reads -8.03%; that for `CC(C)C(=O)NCC(=O)NCC1CCN(c2cnn(C)c(=O)c2)CC1`, 3.47%. Under `CC(=O)N(Cc1ncc(C(C)C)o1)C1CCN(CCC#N)C1` (stereo not given) stands -6.39%; under `OC(COCc1cccs1)Cn1cc(-n2cccc2)cn1` (stereo not given), 0.12%. As to `CC(=O)NCc1ccc(C(=O)N2CCCc3c(F)ccc(C)c32)o1`, the cytotoxicity at 10 µM was -0.883%. The result for `O=C(Cc1cn2ccsc2n1)N(Cc1ccco1)CC1CCCO1` (stereo not given) reads 7.07%; that for `Cc1cncc(C(=O)N2CCC3(CC2)C(=O)Nc2ccccc23)c1`, -137%; that for `CCCC(C)C(=O)N1CCC(c2cc(N3CCOCC3)nc(C)n2)CC1` (stereo not given), -3.35%.

Turning to `Cc1ccc(CN2CCOC3(COCCN(S(C)(=O)=O)C3)C2)o1` (stereo not given), the cytotoxicity at 10 µM amounted to 11.7%. For `N#Cc1ccc(NC2CCN(Cc3ccccn3)CC2)c(F)c1`, the cytotoxicity at 10 µM is 0.109%. For `CC(=O)NCCCNCc1cc(F)ccc1Br`, the cytotoxicity at 10 µM is -0.595%. The result for `NC(=O)N1CCCN(CCCSCc2ccccc2)CC1` reads -2.17%; that for `CCS(=O)(=O)N1CCc2c(cccc2NCc2nc(C)c(C)o2)C1`, -46.9%.

Regarding `CN(C)[C@@H]1CCN(C(=O)NC2CCCC2)[C@H]1Cc1ccncc1`, the cytotoxicity at 10 µM is 5.83%.

`CNS(=O)(=O)c1ccc(C(=O)N2CCCC2c2ccncc2)o1` (stereo not given): the cytotoxicity at 10 µM was -6.23%. Take `Cc1cc(C)c(CNC(=O)C2CCN(c3cnccn3)CC2)c(=O)[nH]1`: the cytotoxicity at 10 µM was -10.7%. Consider `O=C(Nc1ccccc1-c1cccs1)N1CCOCC1`, for which the cytotoxicity at 10 µM was -5.01%.

Take `Cc1cc(C(=O)N2CCCC3(COCCN(c4ncccn4)C3)C2)[nH]n1` (stereo not given): the cytotoxicity at 10 µM was -3.58%.

As for `CN(CCC(=O)NC1CC1)Cc1ccc(Cl)s1`, the cytotoxicity at 10 µM came to 7.83%.

Take `O=C(c1cnn(-c2ccccc2Cl)c1)N1CCN(CCO)CC1`: the cytotoxicity at 10 µM was -4.26%.

`COc1coc(CN2CCCC(CCc3ccccc3C)C2)cc1=O` (stereo not given): the cytotoxicity at 10 µM is -0.931%. Under `CCN(C(C)=O)c1nc(CN2CCCC2Cn2cncn2)cs1` (stereo not given) stands -5.15%. Turning to `CC(C)N1CCC2(CC1)C(=O)N(CCN(C)C)c1ccccc12`, the cytotoxicity at 10 µM was -121%. With `C=C(C)CN(c1cn[nH]c1)S(=O)(=O)c1cccc(C#N)c1`, the cytotoxicity at 10 µM was 3.84%. `O=C(NCc1nnc2ccccn12)N1CCc2sccc2C1`: the cytotoxicity at 10 µM is -1.25%. The result for `Cc1ccc(OCC(O)CN2CCC(Cn3cc(C)cn3)CC2)cc1` (stereo not given) reads -3.17%; that for `COc1cccc(COCC(=O)N2CCCC2Cn2cccn2)c1` (stereo not given), -0.153%.

Regarding `c1csc(-c2nc(CN3CCOC(Cn4cncn4)C3)cs2)c1` (stereo not given), the cytotoxicity at 10 µM is -3.91%. For `Cn1nc(-c2ccccc2NC(=O)c2cncc(Br)c2)ccc1=O`, the cytotoxicity at 10 µM was determined as 0.461%. Under `O=C(CCO)N1CC2(CCN(c3ccccc3)C2)C1` stands 8.76%; under `CCN(CC)S(=O)(=O)c1ccc(CNC(=O)N2CCCCCC2)cc1`, -2.9%. Under `Cn1ncc2c1NC(=O)CC2c1ccccc1Cl` (stereo not given) stands 55.7%; under `O=C1[C@H]2CN(Cc3nccs3)C[C@H]2CN1c1ccsc1`, 3.06%.

Consider `CN(C1CCCC1)C(C)(C)C(=O)NCCS(C)(=O)=O`, for which the cytotoxicity at 10 µM is -49.7%.

Turning to `CCN1CCn2c(C)cnc2C12CCN(C(=O)NC)CC2`, the cytotoxicity at 10 µM was 0.906%.

On to `CN(C)S(=O)(=O)NCC(O)c1cc2ccccc2s1` (stereo not given), for which the cytotoxicity at 10 µM is -13.2%. For `Cc1cccc(-c2nc(CN3CCOCS3(=O)=O)c(C)o2)c1`, the cytotoxicity at 10 µM was found to be 2.01%. On to `N#Cc1cccc(CN2CC[C@@H]3CO[C@@H](CN4CCCC4)[C@@H]3C2)c1`, for which the cytotoxicity at 10 µM is -0.159%. In the case of `COc1cc(F)cc(CNC(=O)Nc2ccn(CC(F)F)n2)c1`, the cytotoxicity at 10 µM is -2.21%. With `O=C(c1c[nH]cn1)N1CCCn2c(CN3CCCCC3)nnc2C1`, the cytotoxicity at 10 µM was -3.03%. The result for `COc1cccc(C2CCCN2Cc2nnnn2C2CC2)c1` (stereo not given) reads 4.17%; that for `N#Cc1cccc(S(=O)(=O)NC(=O)COC2CCCC2)c1`, -4.79%; that for `NC(=O)C1CCN(c2nc3nccc(-c4ccccc4)c3c(=O)[nH]2)CC1`, -9%. Under `CN1C[C@@H](C(=O)NC(C)(C)C)[C@@]2(CCc3ccccc3C(=O)N2)C1` stands -3.79%.

As to `O=C(CCc1ccccc1F)NC1CCCN(c2ccccn2)C1` (stereo not given), the cytotoxicity at 10 µM worked out at 2.21%.

With `COc1ccc(CN2CCC(c3nccnc3-n3ccnc3)CC2)cc1`, the cytotoxicity at 10 µM was -27.4%. Under `Cc1cc(C(=O)NCC(Cc2cccc(F)c2)N2CCCCC2=O)no1` (stereo not given) stands 2.68%; under `CCN1Cc2cc(F)ccc2N(C(=O)C2CCC2)CCC1=O`, -41.2%; under `CC(C)OC(=O)NCc1ccc(NCc2cnn(C(C)(C)C)c2)cc1`, -0.741%.

For `C[C@H]1C[C@@H]2CCN(Cc3nccs3)C[C@H]2O1`, the cytotoxicity at 10 µM was -3%. Take `N#Cc1ccc(-c2nnc(CSCCN3CCOCC3)o2)cc1`: the cytotoxicity at 10 µM was -5.08%.

As for `O=C(N[C@@H]1CN(c2ncccn2)C[C@@H]2CCCO[C@@H]21)c1ccnnc1`, the cytotoxicity at 10 µM turned out to be 6.32%. Consider `CCc1nc(CN2CCCN(CC(=O)N3CCOCC3)CC2)no1`, for which the cytotoxicity at 10 µM was -10.2%. Regarding `CO[C@H]1CCN(S(=O)(=O)N(C)C)[C@@H]2CN(Cc3cccnc3)C[C@H]12`, the cytotoxicity at 10 µM worked out at 11.9%. Under `Cc1ccnc(OC[C@]23COC[C@H]2CN(C(=O)c2cnccn2)C3)n1` stands -7.1%; under `CC(C)CCN1C(=O)C2(NC(=O)c3ccccc3O2)c2ccccc21` (stereo not given), 4.02%; under `Fc1ccc(-c2ccc(CNC3CCc4ncnn4C3)o2)cc1` (stereo not given), -7.62%. On to `COc1ccc(S(=O)(=O)NCc2cccnc2N(C)C)cc1`, for which the cytotoxicity at 10 µM was determined as 5.32%. The result for `Cc1nn(C)cc1CN1CCc2c(nc(-c3ccccn3)[nH]c2=O)C1` reads -32.1%; that for `CCN(Cc1ccc2c(c1)OCCO2)S(=O)(=O)N(C)C(C)C`, -9.21%. The result for `CCc1ncc(CN2CCc3nc4sc(C)cc4c(=O)n3CC2)cn1` reads -6.47%; that for `c1ccc(-c2nc(CNCC3CCCN3c3cccnn3)co2)cc1` (stereo not given), -12.7%.

With `Cc1cc(C(=O)CN(Cc2cccnc2)CC2CCCO2)c(C)[nH]1` (stereo not given), the cytotoxicity at 10 µM is -1.26%.

For `CCCn1ncc(CN(CCN(C)C)Cc2ccsc2)c1C`, the cytotoxicity at 10 µM turned out to be 12.2%. Under `Cc1nc(C)n(CC2CCCN2Cc2cc(-c3cccs3)on2)n1` (stereo not given) stands -0.367%.
